According to ChEMBL document CHEMBL3864163, “I. Discovery of a novel series of CXCR3 antagonists. Multiparametric optimization of N,N-disubstituted benzylamines” (Bioorg Med Chem Lett, 2016):

How the values were obtained:
[1] = molecular target: T1, C-X-C chemokine receptor type 3 (Homo sapiens, UniProt P49682); test: Displacement of [125I]-CXCL10 from human recombinant CXCR3 transfected in Flp-In-CHO cell membranes after 60 mins by gamma counting method
T1 sequence (P49682 whole entry): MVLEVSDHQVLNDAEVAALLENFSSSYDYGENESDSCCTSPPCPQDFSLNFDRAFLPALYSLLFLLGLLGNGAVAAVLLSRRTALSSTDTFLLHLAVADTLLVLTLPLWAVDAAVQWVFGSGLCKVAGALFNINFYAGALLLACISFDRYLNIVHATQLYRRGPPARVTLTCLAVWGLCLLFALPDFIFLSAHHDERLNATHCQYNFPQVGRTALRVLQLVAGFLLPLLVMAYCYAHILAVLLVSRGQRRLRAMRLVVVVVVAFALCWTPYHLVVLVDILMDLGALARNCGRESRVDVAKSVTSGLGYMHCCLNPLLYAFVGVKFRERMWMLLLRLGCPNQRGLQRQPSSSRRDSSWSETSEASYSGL

[2] = Metabolic stability in human liver microsomes assessed as parent compound remaining in presence of NADPH by LC-MS/MS method; format: ADME
Method in brief: (§1)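 Compound incubated with liver microsomes (human or mouse) plus NADPH at 37 °C. Loss of parent was followed by LC-MS-MS and reported as percent. Stability bands: low <40%, medium 40–60%, high >60%.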

[3] = Metabolic stability in mouse liver microsomes assessed as parent compound remaining in presence of NADPH by LC-MS/MS method; format: ADME; method in brief: as §1
[4] = Apparent permeability across human Caco2 cells after 2 hrs by LC-MS method; format: ADME, cell-based; settings: Caco-2
Method in brief: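 Caco-2 monolayers checked for integrity, then dosed alongside high- and low-permeability controls. Apical and basal samples taken at 2 h. Four transport conditions: A-B at pH 6.5/7.4 (0% or 0.5% BSA apical, 5% BSA basal), and A-B and B-A at pH 7.4/7.4 (0.5% BSA both sides). Compound quantified by LC/MS. Rapid transport defined as Papp >20 nm/s.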

[5] = Absolute oral bioavailability in Balb/c mouse at 10 mg/kg; format: ADME, organism-based; settings: in vivo
Method in brief: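 Male Balb/c mice dosed once orally at 10 mg/kg and once intravenously at 3 mg/kg. Either 4 animals per route were profiled individually, or sparse sampling used 24 mice with 3 per time point for mean profiles. Absolute oral bioavailability was derived from the two routes.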

[6] = molecular target: T2, Muscarinic acetylcholine receptor M2 (Homo sapiens) (UniProt P08172); test: Displacement of [3H]AF-DX384 from recombinant human muscarinic M2 receptor expressed in CHO cells at 10 uM after 60 mins by scintillation counting method relative to control; format: cell-based
T2 sequence (whole entry): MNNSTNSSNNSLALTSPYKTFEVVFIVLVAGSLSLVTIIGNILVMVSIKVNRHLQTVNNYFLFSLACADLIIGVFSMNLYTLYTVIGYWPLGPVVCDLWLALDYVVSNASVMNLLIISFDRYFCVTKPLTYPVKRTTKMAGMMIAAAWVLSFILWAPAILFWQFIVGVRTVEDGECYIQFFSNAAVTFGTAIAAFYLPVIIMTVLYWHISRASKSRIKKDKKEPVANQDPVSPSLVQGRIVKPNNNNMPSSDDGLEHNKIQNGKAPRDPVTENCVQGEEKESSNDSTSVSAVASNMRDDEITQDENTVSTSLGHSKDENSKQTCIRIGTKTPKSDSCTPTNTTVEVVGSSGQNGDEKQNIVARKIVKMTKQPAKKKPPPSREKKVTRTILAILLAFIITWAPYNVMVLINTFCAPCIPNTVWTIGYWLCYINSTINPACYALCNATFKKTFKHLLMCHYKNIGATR

[7] = Intrinsic clearance in human hepatocytes assessed per 10^6 cells at 5 uM; format: ADME, cell-based, Hepatocyte

| IC50 [1] [nM] | Stability [2] [%] | Stability [3] [%] | Papp at 2 h [4] [×10⁻⁶ cm/s] | bioavailability [5] [%] | inhibition [6] [%] | CLH [7] [mL/h] | SMILES |
| --- | --- | --- | --- | --- | --- | --- | --- |
| 190 | 19 | 29 |  |  |  |  | COc1cc(CN(Cc2cccnc2)C(C)c2ccc3c(c2)CCO3)ccc1OCCN1C(=O)CCC1=O (stereo unspecified) |
| 1800 |  |  |  |  |  |  | COc1cc(CNC(CC(C)C)c2ccc3c(c2)CCO3)ccc1OCCN1C(=O)CCC1=O (stereo unspecified) |
| 187 | 14 | 17 |  |  |  |  | CC(c1ccc2c(c1)CCO2)N(C)Cc1ccc(OCCN2C(=O)CCC2=O)c(Cl)c1 (stereo unspecified) |
| 70 | 7 | 11 |  |  |  |  | COc1cc(CN(Cc2ccc3c(c2)CCO3)CC(C)C)ccc1OCCN1C(=O)CCC1=O |
| 340 | 28 | 24 |  |  |  |  | COc1cc(CN(Cc2ccc3c(c2)CCO3)C(C)c2ccc3c(c2)CCO3)ccc1OCCN1C(=O)CCC1=O (stereo unspecified) |
| 780 |  |  |  |  |  |  | COc1cc(CNC(C)(C)c2ccc3c(c2)CCO3)ccc1OCCN1C(=O)CCC1=O |
| 110 | 5 | 5 |  |  |  |  | CCC(c1ccc2c(c1)CCO2)N(CC)Cc1ccc(OCCN2C(=O)CCC2=O)c(OC)c1 (stereo unspecified) |
| 55 | 2 | 9 |  |  |  |  | COc1cc(CN(CC(C)C)C(C)c2ccc3c(c2)CCO3)ccc1OCCN1C(=O)CCC1=O (stereo unspecified) |
| 210 | 100 | 95 |  | 2 |  |  | COc1cc(CN(CCCC(=O)O)C(C)c2ccc3c(c2)CCO3)ccc1OCCN1C(=O)CCC1=O (stereo unspecified) |
|  | 75 | 81 | 5.7 |  | 0 | 0.083 | COc1cc(CN(C[C@H]2CC[C@H](C(=O)O)CC2)[C@H]2CCc3c2ccc(Cl)c3Cl)ccc1OCCN1C(=O)CCC1=O |
|  | 56 | 92 | 3.95 |  | 98 |  | CC(c1ccc2c(c1)CCO2)N(Cc1ccc(OCCN2C(=O)CCC2=O)c(Cl)c1)C[C@H]1CC[C@H](C(=O)O)CC1 (stereo partly specified) |
|  | 54 | 55 | 6.62 |  |  |  | COc1cc(CN(C[C@H]2CC[C@H](C(=O)O)CC2)[C@@H]2CCc3cc(Cl)ccc32)ccc1OCCN1C(=O)CCC1=O |
| 2200 | 48 | 13 |  |  |  |  | COc1cc(CN(CCN)C(C)c2ccc3c(c2)CCO3)ccc1OCCN1C(=O)CCC1=O (stereo unspecified) |
| 382 | 92 | 94 | 3.21 |  |  |  | COc1cc(CN(CCCC(=O)O)C(c2ccc3c(c2)CCO3)C2CCCC2)ccc1OCCN1C(=O)CCC1=O (stereo unspecified) |
| 97 | 24 | 19 |  |  |  |  | COc1cc(CN(Cc2ccc(F)cc2)C(C)c2ccc3c(c2)CCO3)ccc1OCCN1C(=O)CCC1=O (stereo unspecified) |
| 840 |  |  |  |  |  |  | COc1cc(CN(C[C@H]2CC[C@H](C(=O)OC)CC2)[C@H]2CCc3cc(Cl)ccc32)ccc1OCCN1C(=O)CCC1=O |
| 330 |  |  |  |  |  |  | COc1cc(CN(C)C(CC(C)C)c2ccc3c(c2)CCO3)ccc1OCCN1C(=O)CCC1=O (stereo unspecified) |
| 130 | 41 | 42 |  |  |  |  | COc1cc(CN(Cc2ccncc2)C(C)c2ccc3c(c2)CCO3)ccc1OCCN1C(=O)CCC1=O (stereo unspecified) |
| 126 | 51 | 77 | 0.2 |  |  |  | COc1cc(CN(Cc2ccc(-c3nnn[nH]3)cc2)C(C)c2ccc3c(c2)CCO3)ccc1OCCN1C(=O)CCC1=O (stereo unspecified) |
| 1060 |  |  |  |  |  |  | CCC(NCc1ccc(OCCN2C(=O)CCC2=O)c(OC)c1)c1ccc2c(c1)CCO2 (stereo unspecified) |
| 240 | 60 | 55 |  |  |  |  | COc1cc(CN(C)C(C)c2ccc3c(c2)CCO3)ccc1OCCN1C(=O)CNC1=O (stereo unspecified) |
| 138 | 84 | 87 | 1.34 |  |  |  | COc1cc(CN(Cc2ccc(/C=C/C(=O)O)cc2)C(C)c2ccc3c(c2)CCO3)ccc1OCCN1C(=O)CCC1=O (stereo unspecified) |
| 120 | 4 | 7 |  |  |  |  | COc1cc(CN(C)C(C)c2ccc3c(c2)CCO3)ccc1OCCN1C(=O)CSC1=O (stereo unspecified) |

The next lines start with the compound.

| SMILES | IC50 [1] [nM] | Stability [2] [%] | Stability [3] [%] | Papp at 2 h [4] [×10⁻⁶ cm/s] | bioavailability [5] [%] | inhibition [6] [%] | CLH [7] [mL/h] |
| --- | --- | --- | --- | --- | --- | --- | --- |
| COc1cc(CN(CC(C)=O)C(C)c2ccc3c(c2)CCO3)ccc1OCCN1C(=O)CCC1=O (stereo unspecified) | 202 | 2 | 0 |  |  |  |  |
| CCC(c1ccc2c(c1)CCO2)N(Cc1ccc(C(=O)O)cc1)Cc1ccc(OCCN2C(=O)CCC2=O)c(OC)c1 (stereo unspecified) | 160 | 60 | 78 | 1.46 |  |  |  |
| COc1cc(CN(C)C(C)c2ccc3c(c2)CCO3)ccc1OCCN1C(=O)CN(C)C1=O (stereo unspecified) | 202 | 28 | 26 |  |  |  |  |
| COc1cc(CN(Cc2ccc(C(=O)O)cc2)C(c2ccc3c(c2)CCO3)C2CCCC2)ccc1OCCN1C(=O)CCC1=O (stereo unspecified) | 4200 | 52 |  |  |  |  |  |
| COc1cc(CNCc2ccc3c(c2)CCO3)ccc1OCCN1C(=O)CCC1=O | 290 | 61 | 67 |  |  |  |  |
| COc1cc(CN(C[C@H]2CC[C@H](C(=O)O)CC2)C(C)c2ccc3c(c2)CCO3)ccc1OCCN1C(=O)CCC1=O (stereo partly specified) |  | 98 | 92 | 0.98 | 17.3 | 54 |  |
| COc1cc(CN(C[C@H]2CC[C@H](C(=O)O)CC2)[C@H]2CCc3cc(Cl)ccc32)ccc1SCCN1C(=O)CCC1=O |  | 15 | 3 | 7.24 |  |  |  |
| COc1cc(CN(Cc2ccc(C(=O)O)cc2)C(C)c2ccc3c(c2)CCO3)ccc1OCCN1C(=O)CCC1=O (stereo unspecified) | 120 | 61 | 63 |  | 9 |  |  |
| Cc1cc(CN(C)C(C)c2ccc3c(c2)CCO3)ccc1OCCN1C(=O)CCC1=O (stereo unspecified) | 230 | 29 | 19 |  |  |  |  |
| CCC(c1ccc2c(c1)CCO2)N(Cc1ccc(OCCN2C(=O)CCC2=O)c(OC)c1)CC(C)C (stereo unspecified) | 38 | 19 | 19 |  |  |  |  |
| COc1cc(CN(CCO)C(C)c2ccc3c(c2)CCO3)ccc1OCCN1C(=O)CCC1=O (stereo unspecified) | 82 | 3 | 4 |  |  |  |  |
| COc1cc(CN(C)C(C)c2ccc3c(c2)CCO3)ccc1NCCN1C(=O)CCC1=O (stereo unspecified) | 443 |  |  |  |  |  |  |
| COc1cc(CN(CC23CCC(C(=O)O)(CC2)CC3)C(C)c2ccc3c(c2)CCO3)ccc1OCCN1C(=O)CCC1=O (stereo unspecified) | 225 | 71 | 79 | 6.56 |  |  |  |
| CCCC(NCc1ccc(OCCN2C(=O)CCC2=O)c(OC)c1)c1ccc2c(c1)CCO2 (stereo unspecified) | 1200 |  |  |  |  |  |  |
| COc1cc(CN(C)[C@@H](C)c2ccc3c(c2)CCO3)ccc1OCCN1C(=O)CCC1=O | 154 |  |  |  |  |  |  |
| COc1cc(CNC(C)c2ccc3c(c2)CCO3)ccc1OCCN1C(=O)CCC1=O (stereo unspecified) | 607 | 61 | 62 |  |  |  |  |
| CCCC(c1ccc2c(c1)CCO2)N(C)Cc1ccc(OCCN2C(=O)CCC2=O)c(OC)c1 (stereo unspecified) | 110 | 9 | 8 |  |  |  |  |
| COc1cc(CN(CC2CCCCC2)C(C)c2ccc3c(c2)CCO3)ccc1OCCN1C(=O)CCC1=O (stereo unspecified) | 52 | 35 | 27 |  |  |  |  |
| COc1cc(CN(C)[C@H](C)c2ccc3c(c2)CCO3)ccc1OCCN1C(=O)CCC1=O | 790 |  |  |  |  |  |  |
| COc1cc(CN(Cc2ccc(C(=O)O)cc2)[C@H](C)c2ccc(Cl)cc2)ccc1OCCN1C(=O)CCC1=O | 345 | 98 | 100 | 3.7 |  |  |  |
| COc1cc(CNC(c2ccc3c(c2)CCO3)C2CCCC2)ccc1OCCN1C(=O)CCC1=O (stereo unspecified) | 3260 |  |  |  |  |  |  |
| COc1cc(CN(C[C@H]2CC[C@H](C(=O)O)CC2)[C@H]2CCc3cc(Cl)ccc32)ccc1CCCN1C(=O)CCC1=O | 1000 | 36 | 24 | 16.5 |  |  |  |
| COc1cc(CN(CC(C)O)C(C)c2ccc3c(c2)CCO3)ccc1OCCN1C(=O)CCC1=O (stereo unspecified) | 77 | 2 | 0 |  |  |  |  |
